How the values were obtained:
[1] = HPLC capacity factor (k') (artificial membrane chromatography); assay type: ADME
Summary of the method: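 Immobilized artificial membrane (IAM) column; mobile phase 10 mM sodium phosphate pH 6.4 in 25% aqueous propylene glycol, 2 mL/min. Samples at 100 µg/mL in mobile phase, UV detection 220 nm, KI as void marker. k' of each compound divided by mean k' of a reference standard injected before and after each set of five compounds; reported as relative k' (log for comparisons).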

[2] = Mean peak APTT value was evaluated on rats by intracolonic instillation of a 25% aqueous propylene glycol solution of heparin (25 mg/kg) and compound (50 mg/kg).; assay type: functional, Rattus norvegicus

SMILES | Log relative k' [1] | Mean peak APTT [2]
O=C(O)CCCCCCCNC(=O)c1cc(O)ccc1O | 0.51 | 25
O=C(O)CCNC(=O)c1ccccc1O | -0.63 | 22
O=C(O)CCCCCCCNC(=O)c1ccc(Br)cc1 | 0.76 | 60
COc1cc(Cl)ccc1C(=O)NCCCCCCCC(=O)O | 0.79 | 75
O=C(O)CCCCCCCNC(=O)c1ccccc1Br | 0.24 | 21
O=C(O)CCCCCCCCCCCNC(=O)C/C=C/c1ccccc1 | 2.29 | 41
O=C(O)CCCCCCCCCNC(=O)c1ccccc1O | 1.43 | 153
O=C(O)CCCCCCCCCCNC(=O)c1ccccc1O | 1.88 | 51
O=C(O)CCCCCCCCNC(=O)C/C=C/c1ccccc1 | 0.69 | 140
Nc1ccccc1C(=O)NCCCCCCCC(=O)O | 0.02 | 24
O=C(O)CCCCCCCNC(=O)c1ccc(O)cc1 | -0.04 | 27
O=C(O)CCCCCCCNC(=O)Cc1ccccc1O | 0.12 | 21
Cc1ccccc1C(=O)NCCCCCCCC(=O)O | 0.45 | 25
O=C(O)CCCCCCCNC(=O)c1cc(O)cc(O)c1 | -0.06 | 20
O=C(O)CCCCCCCNC(=O)c1ccc(Cl)c([N+](=O)[O-])c1 | 0.94 | 34
O=C(O)CCCCCCCNC(=O)c1c(F)c(F)c(F)c(F)c1F | 0.41 | 22
O=C(O)CCCCCCCNC(=O)c1cccc(I)c1 | 1.05 | 39
O=C(O)CCCCCCCNC(=O)c1ccc(I)cc1 | 0.97 | 23
O=C(O)CCCCCCCNC(=O)c1ccc(F)cc1 | 0.23 | 31
O=C(O)CCCCCCCNC(=O)c1ccc2ccccc2c1O | 2.1 | 31
O=C(O)CCCCCCCNC(=O)c1c(O)cccc1O | 1.12 | 42
O=C(O)CCCCCCCNC(=O)c1c(F)cccc1Cl | 0.23 | 23
O=C(O)CCCCCCCNC(=O)c1cc(Br)ccc1O | 1.54 | 111

SMILES | Log relative k' [1] | Mean peak APTT [2]
O=C(O)CCCCCCCNC(=O)c1ccc(Cl)cc1 | 0.65 | 37
O=C(O)CCCCCCCNC(=O)c1ccccn1 | -0.52 | 23
COc1ccccc1C(=O)NCCCCCCCC(=O)O | 0.33 | 26
O=C(O)CCCCCCCNC(=O)C1CCCCC1 | 0.15 | 34
O=C(O)CCCCCCCNC(=O)c1ccccc1OC(F)(F)F | -0.64 | 23
O=C(O)CNC(=O)c1ccccc1O [SALICYLURIC ACID] | -0.68 | 28
O=C(O)CCCNC(=O)c1ccccc1O | -0.41 | 25
O=C(O)CCCCCCCNC(=O)c1ccccc1Cl | 0.18 | 23
O=C(O)CCCCCCCNC(=O)c1ccccc1O [SALCAPROZIC ACID] | 0.68 | 125
O=C(O)CCCCCCCNC(=O)c1cc2ccccc2oc1=O | 0.81 | 34
O=C(O)CCCCCCCCCCCNC(=O)c1ccccc1O | 2.32 | 44
O=C(O)CCCCCCCNC(=O)c1ccccc1F | 0.11 | 25
O=C(O)CCCCCCCNC(=O)c1cc([N+](=O)[O-])ccc1Cl | 0.25 | 23
O=C(O)CCCCCCCNC(=O)c1cccs1 | 0.9 | 22
O=C(O)CCCCCCCNC(=O)c1cccnc1O | 0.9 | 22
O=C(O)CCCCCNC(=O)c1ccc(Cl)cc1O | 0.26 | 40
O=C(O)CCCCCCNC(=O)c1ccccc1O | 0.37 | 56
O=C(O)CCCCCCCNC(=O)c1ccc([N+](=O)[O-])cc1 | 0.44 | 33
O=C(O)CCCCCCCNC(=O)c1cc(Cl)ccc1O | 0.81 | 56
O=C(O)CCCCCCCCNC(=O)c1ccccc1O | 1.04 | 163
O=C(O)CCCCCCCNC(=O)c1ccc([N+](=O)[O-])cc1O | 1.11 | 36
COc1ccccc1C(=O)NCCCCCC(=O)O | -0.47 | 27
COc1cc([N+](=O)[O-])ccc1C(=O)NCCCCCCCC(=O)O | -0.55 | 25

SMILES | Log relative k' [1] | Mean peak APTT [2]
COc1ccc(C(=O)NCCCCCCCC(=O)O)c(O)c1 | 0.92 | 76
COc1ccccc1/C=C/CC(=O)NCCCCCCCCC(=O)O | 0.89 | 56
O=C(O)CCCCCCCNC(=O)c1ccccc1I | 0.35 | 22
Cc1ccc(C(=O)NCCCCCCCC(=O)O)c(O)c1 | 1.05 | 37
O=C(O)CCCCNC(=O)c1ccccc1O | -0.18 | 26
Cc1ccc(O)c(C(=O)NCCCCCCCC(=O)O)c1 | 1.03 | 56
O=C(O)CCCCCCCNC(=O)c1cc(I)ccc1O | 1.72 | 32
O=C(O)CCCCCNC(=O)c1ccccc1O | 0.04 | 24
O=C(O)CCCCCCCCCCNC(=O)c1ccc2ccccc2c1O | > 2.5 | 26
O=C(O)CCCCCCCNC(=O)c1cccc(F)c1 | 0.29 | 35
O=C(O)CCCCCCNC(=O)C/C=C/c1ccccc1 | 0.36 | 39
O=C(O)CCCCCCCNC(=O)c1cccc(O)c1O | 0.46 | 
O=C(O)CCCCCCCNC(=O)c1cccc(O)c1 | 0 | 23
O=C(O)CCCCCCCNC(=O)C/C=C/c1ccccc1 | 0.7 | 73
O=C(O)CCCCCCCNC(=O)c1cccnc1Cl | -0.53 | 30
O=C(O)CCCCCCCNC(=O)c1ccc(O)cc1O | 0.65 | 37
O=C(O)CCCCCCCNC(=O)c1ccccc1 | 0.09 | 21
O=C(O)CCCCCCCNC(=O)c1ccc(Cl)cc1O | 1.43 | 94
O=C(O)CCCCCCCNC(=O)c1cc2ccccc2cc1O | 1.7 | 71
O=C(O)CCCCCCCNC(=O)C1CCCN1 (stereo not given) | -0.28 | 25
O=C(O)CCCCCCCNC(=O)c1ccccc1C(=O)O | -1 | 23
Cc1cccc(C(=O)NCCCCCCCC(=O)O)c1O | 1.23 | 27
